Results as given in ChEMBL document CHEMBL4251757 (J Med Chem, 2018).
pIC50: −log10 of the molar value.

Tests used:
[1] = Tmax in cynomolgus monkey plasma at 1 mg/kg administered via oral gavage by RP-HPLC analysis; type: ADME, organism-based, Macaca fascicularis
Outline: (§1)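 Female cynomolgus monkeys (2.5–3.5 kg). Compound dissolved in EtOH at 75 mg/mL, diluted in 10 volumes of 20 mM NaHCO3 pH 8.0 (9.1% EtOH) and given by oral gavage; 4.4 mL/kg for 30 mg/kg, 2.2 mL/kg for lower doses. Blood drawn into heparin pre-dose and at 0.5, 1, 2, 4, 8, 12, 24 h, sometimes 3 and 7 days. Plasma diluted with 2 volumes MeOH plus internal standard, then RP-HPLC.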

[2] = Cmax in cynomolgus monkey plasma at 10 mg/kg administered via oral gavage by RP-HPLC analysis; type: ADME, organism-based, Macaca fascicularis; parameters: dose 10 mg/kg, route oral; outline: as §1
[3] = Cmax in cynomolgus monkey plasma at 2 mg/kg administered via oral gavage by RP-HPLC analysis; type: ADME, organism-based, Macaca fascicularis; parameters: dose 2 mg/kg, route oral; outline: as §1
[4] = Half life in cynomolgus monkey plasma at 30 mg/kg administered via oral gavage by RP-HPLC analysis; type: ADME, organism-based, Macaca fascicularis; outline: as §1
[5] = AUC (0 to 24 hrs) in cynomolgus monkey plasma at 30 mg/kg administered via oral gavage by RP-HPLC analysis; type: ADME, organism-based, Macaca fascicularis; parameters: dose 30 mg/kg, time < 24 hr, route oral; outline: as §1
[6] = AUC (0 to 24 hrs) in cynomolgus monkey plasma at 5 mg/kg administered via oral gavage by RP-HPLC analysis; type: ADME, organism-based, Macaca fascicularis; parameters: dose 5 mg/kg, time < 24 hr, route oral; outline: as §1
[7] = Drug metabolism in cynomolgus monkey plasma at 30 mg/kg administered via oral gavage assessed as metabolite (R)-5-(5-Chloro-2-((S)-1-hydroxy-6-phenylhexyl)-1-methyl-1Hindol-3-yl)-3-methyl-5-oxopentanoic acid formation after 4 hrs by chiral-HPLC analysis; type: ADME, organism-based, Macaca fascicularis; conditions: in vivo
Outline: (§2)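 After oral gavage of racemate at 30 mg/kg, plasma C025 or its metabolite was isolated by RP-HPLC, then run by chiral HPLC on Cellulose-1 at 2 ml/min and 30 °C. Mobile phase was hexane/MeOH/HOAc 97.5:2.5:0.1 for parent and 97:3:0.1 for metabolite. Samples were taken at 4 h and 24 h; n=2 for enantiomer levels.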

[8] = Half life in cynomolgus monkey plasma at 10 mg/kg administered via oral gavage by RP-HPLC analysis; type: ADME, organism-based, Macaca fascicularis; outline: as §1
[9] = Tmax in cynomolgus monkey plasma at 15 mg/kg administered via oral gavage by RP-HPLC analysis; type: ADME, organism-based, Macaca fascicularis
[10] = Tmax in cynomolgus monkey plasma at 5 mg/kg administered via oral gavage by RP-HPLC analysis; type: ADME, organism-based, Macaca fascicularis; outline: as §1
[11] = Half life in cynomolgus monkey plasma at 1 mg/kg administered via oral gavage by RP-HPLC analysis; type: ADME, organism-based, Macaca fascicularis; outline: as §1
[12] = Tmax in cynomolgus monkey plasma at 10 mg/kg administered via oral gavage by RP-HPLC analysis; type: ADME, organism-based, Macaca fascicularis; outline: as §1
[13] = molecular target: Oxoeicosanoid receptor 1 (Homo sapiens, UniProt Q8TDS5); assay: Antagonist activity at OXE receptor in human neutrophils assessed as inhibition of 5-oxo-ETE-induced calcium mobilization incubated for 2 mins followed by 5-oxo-ETE addition measured after 1 min by fluorescence assay; type: functional
Chain of Oxoeicosanoid receptor 1 (Q8TDS5 whole entry): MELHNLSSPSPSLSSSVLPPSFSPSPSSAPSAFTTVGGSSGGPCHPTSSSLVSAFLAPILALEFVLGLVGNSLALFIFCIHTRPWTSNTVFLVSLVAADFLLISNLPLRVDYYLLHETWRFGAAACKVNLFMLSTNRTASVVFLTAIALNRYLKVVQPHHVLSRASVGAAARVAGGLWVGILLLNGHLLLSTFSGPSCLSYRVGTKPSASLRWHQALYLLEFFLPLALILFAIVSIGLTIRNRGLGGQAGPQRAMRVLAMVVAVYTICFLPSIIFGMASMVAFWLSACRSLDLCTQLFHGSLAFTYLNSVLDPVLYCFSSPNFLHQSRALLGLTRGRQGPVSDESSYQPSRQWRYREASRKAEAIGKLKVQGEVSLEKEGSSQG
Outline: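 Human neutrophils were isolated from healthy donors by dextran sedimentation and Ficoll-Paque centrifugation, then loaded with indo-1. Fluorescence was read at 37 °C in a stirred cuvette. Antagonist was added at various concentrations; 2 min later 5-oxo-ETE (10 nM) was added. Digitonin (final 0.1%) followed 1 min later to give maximal fluorescence.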

[14] = Plasma concentration in cynomolgus monkey at 30 mg/kg administered via oral gavage after 24 hrs by chiral-HPLC analysis; type: ADME, organism-based, Macaca fascicularis; outline: as §2
[15] = Cmax in cynomolgus monkey plasma at 15 mg/kg administered via oral gavage by RP-HPLC analysis; type: ADME, organism-based, Macaca fascicularis; parameters: dose 15 mg/kg, route oral
[16] = Plasma concentration in cynomolgus monkey at 30 mg/kg administered via oral gavage after 3 days by RP-HPLC analysis; type: ADME, organism-based, Macaca fascicularis; outline: as §1
[17] = AUC (0 to 24 hrs) in cynomolgus monkey plasma at 1 mg/kg administered via oral gavage by RP-HPLC analysis; type: ADME, organism-based, Macaca fascicularis; parameters: time < 24 hr, dose 1 mg/kg, route oral; outline: as §1
[18] = AUC (0 to 24 hrs) in cynomolgus monkey plasma at 2 mg/kg administered via oral gavage by RP-HPLC analysis; type: ADME, organism-based, Macaca fascicularis; parameters: dose 2 mg/kg, time < 24 hr, route oral; outline: as §1
[19] = Tmax in cynomolgus monkey plasma at 30 mg/kg administered via oral gavage by RP-HPLC analysis; type: ADME, organism-based, Macaca fascicularis; outline: as §1
[20] = Plasma concentration in cynomolgus monkey at 30 mg/kg administered via oral gavage after 7 days by RP-HPLC analysis; type: ADME, organism-based, Macaca fascicularis; outline: as §1
[21] = Tmax in cynomolgus monkey plasma at 2 mg/kg administered via oral gavage by RP-HPLC analysis; type: ADME, organism-based, Macaca fascicularis; outline: as §1
[22] = AUC (0 to 24 hrs) in cynomolgus monkey plasma at 10 mg/kg administered via oral gavage by RP-HPLC analysis; type: ADME, organism-based, Macaca fascicularis; parameters: time < 24 hr, dose 10 mg/kg, route oral; outline: as §1
[23] = Half life in cynomolgus monkey plasma at 2 mg/kg administered via oral gavage by RP-HPLC analysis; type: ADME, organism-based, Macaca fascicularis; outline: as §1
[24] = Cmax in cynomolgus monkey plasma at 1 mg/kg administered via oral gavage by RP-HPLC analysis; type: ADME, organism-based, Macaca fascicularis; parameters: dose 1 mg/kg, route oral; outline: as §1
[25] = Cmax in cynomolgus monkey plasma at 30 mg/kg administered via oral gavage by RP-HPLC analysis; type: ADME, organism-based, Macaca fascicularis; parameters: dose 30 mg/kg, route oral; outline: as §1
[26] = Cmax in cynomolgus monkey plasma at 5 mg/kg administered via oral gavage by RP-HPLC analysis; type: ADME, organism-based, Macaca fascicularis; parameters: dose 5 mg/kg, route oral; outline: as §1
[27] = Half life in cynomolgus monkey plasma at 5 mg/kg administered via oral gavage by RP-HPLC analysis; type: ADME, organism-based, Macaca fascicularis; outline: as §1
[28] = Half life in cynomolgus monkey plasma at 15 mg/kg administered via oral gavage by RP-HPLC analysis; type: ADME, organism-based, Macaca fascicularis
[29] = AUC (0 to 24 hrs) in cynomolgus monkey plasma at 15 mg/kg administered via oral gavage by RP-HPLC analysis; type: ADME, organism-based, Macaca fascicularis; parameters: time < 24 hr, dose 15 mg/kg, route oral
[30] = Drug level in cynomolgus monkey plasma treated with 30 mg/kg 5-(5-Chloro-1-methyl-2-(6-phenylhexyl)-1H-indol-3-yl)-3-methyl-5-oxopentanoic Acid administered via oral gavage assessed as compound formation after 12 hrs by RP-HPLC analysis; type: ADME, organism-based, Macaca fascicularis; conditions: in vivo
Outline: (§3)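 Monkeys received 30 mg/kg by oral gavage in EtOH/20 mM NaHCO3 pH 8.0 vehicle. A plasma extract taken 12 h later was run by RP-HPLC on a C18 column (4 µm, 3.9 x 150 mm) with a 15-min gradient of 70–100% MeOH in H2O, both containing 0.02% HOAc. The tetramethylene analog served as internal standard.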

[31] = Drug metabolism in cynomolgus monkey plasma at 30 mg/kg administered via oral gavage assessed as metabolite (S)-5-(5-Chloro-2-((S)-1-hydroxy-6-phenylhexyl)-1-methyl-1Hindol-3-yl)-3-methyl-5-oxopentanoic acid formation after 24 hrs by chiral-HPLC analysis; type: ADME, organism-based, Macaca fascicularis; conditions: in vivo; outline: as §2
[32] = Plasma concentration in cynomolgus monkey at 30 mg/kg administered as oral gavage measured after 1 hr by RP-HPLC analysis; type: ADME, organism-based, Macaca fascicularis; outline: as §1
[33] = Plasma concentration in cynomolgus monkey at 30 mg/kg administered as oral gavage measured after 8 hrs by RP-HPLC analysis; type: ADME, organism-based, Macaca fascicularis; outline: as §1
[34] = Drug metabolism in cynomolgus monkey plasma at 30 mg/kg administered via oral gavage assessed as phenylpentamethylene side chain modification after 12 hrs by RP-HPLC analysis; type: ADME, organism-based, Macaca fascicularis; conditions: in vivo; outline: as §3
[35] = Drug metabolism in cynomolgus monkey plasma at 30 mg/kg administered via oral gavage assessed as metabolite (S)-5-(5-Chloro-2-((S)-1-hydroxy-6-phenylhexyl)-1-methyl-1Hindol-3-yl)-3-methyl-5-oxopentanoic acid formation after 12 hrs by RP-HPLC analysis; type: ADME, organism-based, Macaca fascicularis; conditions: in vivo; outline: as §3

Structure (SMILES): C[C@H](CC(=O)O)CC(=O)c1c(CCCCCCc2ccccc2)n(C)c2ccc(Cl)cc12
- Tmax [1]: 42 min
- Cmax [2]: 35 µM
- Cmax [3]: 7.8 µM
- half-life [4]: 210 min
- AUC(0-t) at 24 h [5]: 684 µM·h
- AUC(0-t) at 24 h [6]: 78 µM·h
- Drug metabolism [7]: Metabolite_Detected
- half-life [8]: 168 min
- Tmax [9]: 0.8 h
- Tmax [10]: 1.2 h
- half-life [11]: 54 min
- Tmax [12]: 1.2 h
- pIC50 [13]: 9.92
- concentration at 24 h [14]: 1000 nM
- Cmax [15]: 32 µM
- concentration at 72 h [16]: 160 nM
- AUC(0-t) at 24 h [17]: 13 µM·h
- AUC(0-t) at 24 h [18]: 26 µM·h
- Tmax [19]: 1.3 h
- concentration at 168 h [20]: 40 nM
- Tmax [21]: 42 min
- AUC(0-t) at 24 h [22]: 171 µM·h
- half-life [23]: 66 min
- Cmax [24]: 4.5 µM
- Cmax [25]: 106 µM
- Cmax [26]: 18 µM
- half-life [27]: 114 min
- half-life [28]: 204 min
- AUC(0-t) at 24 h [29]: 169 µM·h
- Drug uptake [30]: Active

Structure (SMILES): C[C@H](CC(=O)O)CC(=O)c1c([C@H](O)CCCCCc2ccccc2)n(C)c2ccc(Cl)cc12
- pIC50 [13]: 6.59

Structure (SMILES): CC(CC(=O)O)CC(=O)n1c(CCCCc2ccccc2)cc2ccc(Cl)cc21 (stereo not drawn)
- pIC50 [13]: 7.74

Structure (SMILES): C[C@@H](CC(=O)O)CC(=O)c1c(CCCCCCc2ccccc2)n(C)c2ccc(Cl)cc12
- Tmax [9]: 2.5 h
- Drug metabolism [31]: Metabolite_Detected
- concentration at 24 h [14]: > 20000 nM
- Cmax [15]: 79 µM
- half-life [28]: 558 min
- AUC(0-t) at 24 h [29]: 1080 µM·h
- Drug uptake [30]: Active

Structure (SMILES): C[C@@H](CC(=O)O)CC(=O)c1c([C@H](O)CCCCCc2ccccc2)n(C)c2ccc(Cl)cc12
- pIC50 [13]: 6.12

Structure (SMILES): CCCCCCc1cc2ccc(Cl)cc2n1C(=O)CC(C)CC(=O)O (racemic)
- concentration at 1 h [32]: > 25 µM
- half-life [4]: 72 min
- AUC(0-t) at 24 h [5]: 55 µM·h
- concentration at 8 h [33]: < 500 nM
- Tmax [19]: 0.9 h
- Cmax [25]: 27 µM

Structure (SMILES): CCCCCCc1c(C(=O)CC(C)CC(=O)O)c2cc(Cl)ccc2n1C (racemic)
- half-life [4]: 42 min
- AUC(0-t) at 24 h [5]: 198 µM·h
- pIC50 [13]: 7.59 to 7.77
- Tmax [19]: 0.6 h
- Cmax [25]: 121 µM

Structure (SMILES): CC(CC(=O)O)CC(=O)n1c(CCCCCc2ccccc2)cc2ccc(Cl)cc21 (racemic)
- half-life [4]: 180 min
- AUC(0-t) at 24 h [5]: 294 µM·h
- pIC50 [13]: 8.68
- Tmax [19]: 2 h
- Cmax [25]: 55 µM
- Drug metabolism [34]: Metabolite_Detected

Structure (SMILES): CC(CC(=O)O)CC(=O)c1c(CCCCCCc2ccccc2)n(C)c2ccc(Cl)cc12 (racemic)
- half-life [4]: 444 min
- AUC(0-t) at 24 h [5]: 1250 µM·h
- Drug metabolism [35]: Metabolite_Detected
- pIC50 [13]: 9.55
- Tmax [19]: 2.5 h
- Cmax [25]: 108 µM
